Measurements published in ChEMBL document CHEMBL3739406, “Trisubstituted Thieno[3,2-b]pyrrole 5-Carboxamides as Potent Inhibitors of Alphaviruses” (J Med Chem, 2015).

Legend:
[1] = Cytotoxicity against HEK293T cells assessed as reduction in cell viability after 24 hrs by cell titer-glo luminescent cell viability assay; format: cell-based, HEK-293T; conditions: human
Procedure, shortened: (§1)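 HEK 293T cells, 3 × 10⁴/well, seeded overnight, then exposed 24 h to compound (0.01–100 μM, triplicate) in DMEM pH 6.8 with 10% FBS. Viability read by CellTiter-Glo luminescence. Normalized to untreated (100%) and medium blank (0%); CC50 by five-parameter curve fit.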

[2] = Selectivity index, ratio of CC50 for HEK293T cells to EC50 for Chikungunya virus infected in HEK293T cells; format: toxicity, cell-based, HEK-293T; conditions: human, read-out: Ratio CC50/EC50
Chikungunya virus = test: Antiviral activity against Chikungunya virus infected in HEK293T cells assessed as reduction of infectivity measured at 24 hrs postinfection by gaussia luciferase reporter gene assay; format: functional, cell-based; conditions: HEK-293T
[3] = Cytotoxicity against HEK293T cells assessed as cell viability at antiviral EC50 after 24 hrs by cell titer-glo luminescent cell viability assay; format: cell-based, HEK-293T; conditions: human, read-out: Activity; procedure, shortened: as §1

With `COc1ccc(Cn2c(C(=O)N3CCN(Cc4ccccc4)CC3)cc3sc(-c4ccccc4)cc32)cc1` the CC50 at 24 h [1] was > 100 µM, the selectivity ratio [2] was > 2.4 and the EC50 (Chikungunya virus) was 42.4 µM. For the same molecule, the viability at 24 h [3] was > 80%.
Molecule `CCCNC(=O)C1CCN(C(=O)c2c(CNCc3ccccc3)c3sccc3n2Cc2ccc(OC)cc2)CC1` has a CC50 at 24 h [1] of 77.6 µM, a selectivity ratio [2] of 5 and an EC50 (Chikungunya virus) of 15.4 µM. The viability at 24 h [3] was > 80%.
In the case of `COc1ccc(Cn2c(C(=O)N3CCN(Cc4ccccc4)CC3)cc3sccc32)cc1`, the CC50 at 24 h [1] is reported as > 100 µM, the selectivity ratio [2] is reported as > 2.4 and the EC50 (Chikungunya virus) is reported as 41.7 µM. For the same molecule, the viability at 24 h [3] was > 80%.
For `COc1ccc(Cn2c(C(=O)N3CCC(C(N)=O)CC3)cc3sccc32)cc1`, the CC50 at 24 h [1] was > 100 µM, the selectivity ratio [2] was > 1.4 and the EC50 (Chikungunya virus) was 70.9 µM. For the same molecule, the viability at 24 h [3] was > 80%.
For `COc1ccc(Cn2c(C(=O)N3CCN(Cc4ccccc4)CC3)c(CNC(C)c3ccccc3)c3sccc32)cc1` (configuration not stated), the CC50 at 24 h [1] was > 100 µM, the selectivity ratio [2] was > 4.3 and the EC50 (Chikungunya virus) was 23 µM. For the same molecule, the viability at 24 h [3] was > 80%.
For `CCCNCc1c(C(=O)N2CCC(C(=O)NCCC)CC2)n(Cc2ccc(OC)cc2)c2ccsc12`, the CC50 at 24 h [1] was > 100 µM, the selectivity ratio [2] was > 3.6 and the EC50 (Chikungunya virus) was 27.7 µM. The viability at 24 h [3] was > 80%.
With `CCCNC(=O)c1cc2sccc2n1Cc1ccc(OC)cc1` the CC50 at 24 h [1] was > 100 µM, the EC50 (Chikungunya virus) was > 100 µM and the viability at 24 h [3] was > 80%.
With `CCCNC(=O)C1CCN(C(=O)c2cc3sc(C(C)=O)cc3n2Cc2ccc(OC)cc2)CC1` the CC50 at 24 h [1] was > 100 µM, the selectivity ratio [2] was > 4.8 and the EC50 (Chikungunya virus) was 20.9 µM. The viability at 24 h [3] was > 80%.
For `CCN(CC)C(=O)c1cc2sccc2n1Cc1ccc(OC)cc1`, the CC50 at 24 h [1] was > 100 µM, the selectivity ratio [2] was > 2 and the EC50 (Chikungunya virus) was 49.6 µM. The viability at 24 h [3] was > 80%.
With `COc1ccc(Cn2c(C(=O)O)cc3sccc32)cc1` the CC50 at 24 h [1] was > 100 µM, the EC50 (Chikungunya virus) was > 100 µM and the viability at 24 h [3] was > 80%.
In the case of `CCOC(=O)C1CCN(C(=O)c2cc3sccc3n2Cc2ccc(OC)cc2)CC1`, the CC50 at 24 h [1] is reported as 39 µM, the selectivity ratio [2] is reported as 3 and the EC50 (Chikungunya virus) is reported as 13.1 µM. For the same molecule, the viability at 24 h [3] was > 80%.
In the case of `COc1ccc(Cn2c(C(=O)N3CCN(Cc4ccccc4)CC3)cc3sc(COCc4ccccc4)cc32)cc1`, the CC50 at 24 h [1] is reported as > 100 µM, the EC50 (Chikungunya virus) is reported as > 100 µM and the viability at 24 h [3] is reported as > 80%.
For `COc1ccc(Cn2c(C(=O)N3CCC(C(=O)NCCc4ccccc4)CC3)cc3sccc32)cc1`, the CC50 at 24 h [1] was > 100 µM, the selectivity ratio [2] was > 9 and the EC50 (Chikungunya virus) was 11.1 µM. For the same molecule, the viability at 24 h [3] was > 80%.
With `CCCNC(=O)C1CCN(C(=O)c2c(CO)c3sccc3n2Cc2ccc(OC)cc2)CC1` the CC50 at 24 h [1] was > 100 µM, the selectivity ratio [2] was > 2.1 and the EC50 (Chikungunya virus) was 47.6 µM. For the same molecule, the viability at 24 h [3] was > 80%.
In the case of `COc1ccc(Cn2c(C(=O)N3CCCC3)cc3sccc32)cc1`, the CC50 at 24 h [1] is reported as > 100 µM, the selectivity ratio [2] is reported as > 2.8 and the EC50 (Chikungunya virus) is reported as 35.4 µM. The viability at 24 h [3] was > 80%.
For `COc1ccc(Cn2c(C(=O)N3CCCCC3)cc3sccc32)cc1`, the CC50 at 24 h [1] was > 100 µM, the selectivity ratio [2] was > 2 and the EC50 (Chikungunya virus) was 49.7 µM. The viability at 24 h [3] was > 80%.
In the case of `COc1ccc(Cn2c(C(=O)N3CCC(C(=O)O)CC3)cc3sccc32)cc1`, the CC50 at 24 h [1] is reported as > 100 µM, the EC50 (Chikungunya virus) is reported as > 100 µM and the viability at 24 h [3] is reported as > 80%.
In the case of `COc1ccc(Cn2c(C(=O)NC(C)c3ccccc3)cc3sccc32)cc1` (configuration not stated), the CC50 at 24 h [1] is reported as > 100 µM, the EC50 (Chikungunya virus) is reported as > 100 µM and the viability at 24 h [3] is reported as > 80%.
In the case of `COc1ccc(Cn2c(C(=O)N3CCN(Cc4ccccc4)CC3)c(COCc3ccccc3)c3sccc32)cc1`, the CC50 at 24 h [1] is reported as > 100 µM, the EC50 (Chikungunya virus) is reported as > 100 µM and the viability at 24 h [3] is reported as > 80%.
With `CCOC(=O)c1cc2sccc2n1Cc1ccc(OC)cc1` the CC50 at 24 h [1] was > 100 µM, the EC50 (Chikungunya virus) was > 100 µM and the viability at 24 h [3] was > 80%.
For `COc1ccc(Cn2c(C(=O)N3CCN(Cc4ccccc4)CC3)cc3sc(C(=O)c4ccccc4)cc32)cc1`, the CC50 at 24 h [1] was > 100 µM, the EC50 (Chikungunya virus) was > 100 µM and the viability at 24 h [3] was > 80%.
In the case of `CCCNC(=O)C1CCN(C(=O)c2cc3sc(C(=O)c4ccccc4)cc3n2Cc2ccc(OC)cc2)CC1`, the CC50 at 24 h [1] is reported as > 100 µM, the EC50 (Chikungunya virus) is reported as > 100 µM and the viability at 24 h [3] is reported as > 80%.
For `COc1ccc(Cn2c(C(=O)NCc3ccccc3)cc3sccc32)cc1`, the CC50 at 24 h [1] was > 100 µM, the EC50 (Chikungunya virus) was > 100 µM and the viability at 24 h [3] was > 80%.
